Measured values taken from ChEMBL document CHEMBL3108717, “Dysideanones A-C, unusual sesquiterpene quinones from the South China Sea sponge Dysidea avara” (J Nat Prod, 2014).
Converted amounts (≈) assume the structure as drawn. The source made the active and inactive calls. No cut-off for these calls is given here.

How the values were obtained:
Staphylococcus aureus [1] = experiment: Antibacterial activity against methicillin/multi-drug-resistant Staphylococcus aureus assessed as growth inhibition; format: functional
Aspergillus niger = experiment: Antifungal activity against Aspergillus niger at 1 mg/mL; format: functional, organism-based
Candida albicans = experiment: Antifungal activity against Candida albicans at 1 mg/mL; format: functional, organism-based
Staphylococcus aureus [2] = experiment: Antibacterial activity against Staphylococcus aureus at 1 mg/mL; format: functional, organism-based
Bacillus subtilis = experiment: Antibacterial activity against Bacillus subtilis at 1 mg/mL; format: functional, organism-based
Rhodotorula glutinis = experiment: Antifungal activity against Rhodotorula glutinis at 1 mg/mL; format: functional, organism-based
HepG2 = experiment: Cytotoxicity against human HepG2 cells after 48 hrs by MTT assay; format: functional, cell-based; settings: HepG2, 48 h
Outline: (§1)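 MTT assay. Cells grown in RPMI1640 or DMEM with 10% fetal bovine serum at 37 °C, 5% CO2. Adherent cells allowed to attach 12 h before dosing; suspended cells seeded at dosing, initial density 1 × 10^5 cells/mL. Tested at 1, 10, 50 and 100 μM for 48 h in triplicate, 5-fluorouracil as positive control. Cells solubilized with DMSO, OD read at 595 nm. IC50 taken from mean-OD versus concentration curves.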

HeLa = experiment: Cytotoxicity against human HeLa cells after 48 hrs by MTT assay; format: functional, cell-based; outline: as §1

| Compound | MIC50 (Staphylococcus aureus [1]) [µg/mL] | Activity (Aspergillus niger) | Activity (Candida albicans) | Activity (Staphylococcus aureus [2]) | Activity (Bacillus subtilis) | Activity (Rhodotorula glutinis) | IC50 (HepG2) [µM] | IC50 (HeLa) [µM] |
| --- | --- | --- | --- | --- | --- | --- | --- | --- |
| C=C1[C@H]2C[C@]3(C)C(C)=CCC[C@H]3[C@]1(C)CC1=C2C(=O)C=C(OCC)C1=O | 0.2 (≈ 0.567 µM) | – | – | – | – | – | – | – |
| CC1=CC[C@H]2[C@H]3[C@](C)(CC4=CC(=O)C=C[C@@]42O)[C@@H](C)CC[C@]13C | – | inactive | inactive | inactive | inactive | inactive | – | – |
| O=c1[nH]cc(F)c(=O)[nH]1 [FLUOROURACIL] | – | – | – | – | – | – | 7.6 | 2.3 |
| CC1=CCC[C@H]2[C@]3(C)CC4=CC(=O)C=C[C@@]4(O)[C@]3(C)CC[C@]12C | – | inactive | inactive | inactive | inactive | inactive | – | – |
| C=C1CC[C@@H]2C3=C(C[C@]4(C)[C@@H](C)CC[C@@]1(C)[C@@H]24)C(=O)C(OCC)=CC3=O | – | inactive | inactive | inactive | inactive | inactive | 9.4 | 7.1 |
